Source: PubChem BioAssay
An excerpt weighted towards active compounds, which were near 2.1% of everything screened.
FGF22 binding-1: shifts melting point of recombinant human FGF22; recombinant FGF22 thermal shift, SYPRO orange fluorescence; percent of sucrose octasulfate shift, DMSO zero; 1.5% of 340,000 active; activity (Tm shift, normalised), % at 9.99 µM;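 active means mean Tm shift, scaled 0 neutral to 100 positive control, at about 1.3% or above, every replicate too, limit read from the data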
Target sequence (Q9HCT0 whole entry, looked up): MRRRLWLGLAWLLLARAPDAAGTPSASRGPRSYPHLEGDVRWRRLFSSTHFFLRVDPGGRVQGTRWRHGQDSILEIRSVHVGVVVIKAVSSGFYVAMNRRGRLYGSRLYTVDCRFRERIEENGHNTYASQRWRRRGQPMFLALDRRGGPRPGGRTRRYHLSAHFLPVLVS
FN deposition inh: fibronectin deposition inhibition | AH1F fibroblasts, Alexa488-fibronectin deposition fluorescence, overnight | 0.086% of 350,000 active | inhibition, % at 12.6 µM;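 active means mean inhibition across replicates of 30% or more, regardless of how many single replicates reach that level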;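 further: positive control wells lacked labelled fibronectin entirely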
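Material – AH1F fibroblast monolayer, labelled fibronectin deposition · Reagent – labelled fibronectin 24 nM · Timing – 1 h adhesion, overnight exposure · Measured by – fluorescence at 485 nm excitation, 525 nm emission · Read-out – inhibition of fibronectin deposition signal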
AF4-AF9 inh: blocks AF4 peptide binding to human AF9; AlphaScreen, biotin-AF4 peptide binding to FLAG-AF9; inhibition, % at 10 µM; 0.47% of 350,000 active; AID 651704;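 active means every replicate reaching a set inhibition limit, whatever the replicate mean, cut at about 25% in these data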;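 further: 0% = plate neutral control median and 100% = total signal loss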
ERp5 block: inhibitors of human ERp5. ERp5 insulin aggregation, absorbance 650 nm, 90 min. inhibition, % at 9.99 µM. 0.05% of 350,000 active. AID 651711;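 active means mean replicate inhibition above about 25%, with every replicate also reaching it, limit read from the data, passing the limit was not always enough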
PDI inh: inhibitors of human protein disulfide isomerase; PDI insulin aggregation turbidity, A650, 90 min; inhibition, % at 10 µM; 0.052% of 350,000 active;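 active means mean inhibition across replicates of 30% or more, whatever share of single replicates reach that level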
Target sequence (P07237 whole entry, looked up): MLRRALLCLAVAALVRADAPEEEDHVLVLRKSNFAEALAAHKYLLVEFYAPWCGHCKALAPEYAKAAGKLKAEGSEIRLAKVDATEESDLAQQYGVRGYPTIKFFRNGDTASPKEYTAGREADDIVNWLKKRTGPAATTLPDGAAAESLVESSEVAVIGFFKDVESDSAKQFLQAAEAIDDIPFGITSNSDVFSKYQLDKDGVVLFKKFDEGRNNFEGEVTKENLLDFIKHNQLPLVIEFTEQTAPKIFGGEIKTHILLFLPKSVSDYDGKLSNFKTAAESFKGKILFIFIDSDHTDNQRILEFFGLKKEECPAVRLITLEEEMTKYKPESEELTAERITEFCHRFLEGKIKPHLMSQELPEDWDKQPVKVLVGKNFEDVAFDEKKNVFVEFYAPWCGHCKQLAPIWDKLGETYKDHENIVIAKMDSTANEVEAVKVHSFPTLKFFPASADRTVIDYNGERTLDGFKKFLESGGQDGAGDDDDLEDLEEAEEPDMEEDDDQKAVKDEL
ARNT TACC3 PPI: disrupts binding between human ARNT and TACC3; AlphaScreen His-ARNT PAS-B/GST-TACC3 binding, luminescence; TACC3 fragment carries E629A point mutation; inhibition, % at 9.99 µM; 0.66% of 390,000 active; AID 623870;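 active means mean inhibition of replicates at least 50% and at least half of replicates each reaching 50%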;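 further: 0% = complete ARNT plus TACC3 wells and 100% = ARNT alone without TACC3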
FGF22 binding-2: binders of human FGF22 by thermal shift | shares compounds with FGF22 binding-1 | recombinant FGF22 thermal shift, SYPRO orange fluorescence | thermal shift activity, °C (ΔTm) at 38 µM | 2% of 1,000 active;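 active means fitted rise in melting shift crosses a set limit at or below the top valid dose tested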
TSA no protein: shows thermal shift signal without protein, FGF22 counter-screen; shares compounds with FGF22 binding-1; compound-only SYPRO orange thermal shift counter-screen, no protein; AC50, µM (highest dose often 38 µM); 2% of 1,000 active; AID 743019;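 active means rising signal whose fitted curve reaches the 0.54 level within the top valid dose, showing a melting point, actives reach about 13 µM in these data; inactive means the rest, including activity in the opposite direction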; further: value is where the raw curve crosses a fixed level and not half-maximal
The depositor's hits bear a star; [ ] = dose if it differs, or a comment.

CN(C)/C=N/c1nc2nccc(-c3ccc(F)cc3)n2n1 was read as FGF22 binding-1 42.1, FN deposition inh 3.1, AF4-AF9 inh -0.6, ERp5 block 10.0, PDI inh 1.5 and ARNT TACC3 PPI 1.6.
For CO[C@H]1CN(C)C(=O)c2cc(NC(=O)CC(F)(F)F)ccc2OC[C@@H](C)N(C(C)=O)C[C@H]1C the results were FGF22 binding-1 22.9*, FN deposition inh 0.0, AF4-AF9 inh -1.8, ERp5 block -4.9, FGF22 binding-2 0.119[42 µM] and TSA no protein inactive.
For COC(=O)CCC(=O)N1CCCC(C(=O)c2cc(F)ccc2F)C1 (stereo not given) the results were FGF22 binding-1 0.0, FN deposition inh -5.8, AF4-AF9 inh -5.9, ERp5 block 3.8, PDI inh -3.6 and ARNT TACC3 PPI 1.9.
COc1ccc(NS(=O)(=O)c2ccc(Cl)c(N)c2)cc1Br was read as FGF22 binding-1 1.3*, FN deposition inh -1.1, AF4-AF9 inh -0.5, ERp5 block -1.9, PDI inh 9.9, ARNT TACC3 PPI 6.6, FGF22 binding-2 -0.06 and TSA no protein inactive.
Screening O=C(NC(c1ccc(-c2ccccc2)cc1)c1cnccn1)C1CCN(Cc2ccc(Cl)c(Cl)c2)CC1 (stereo not given) returned FGF22 binding-1 0.0, FN deposition inh 3.2, AF4-AF9 inh 0.7, ERp5 block 3.4 and PDI inh 13.1.
`COCC(=O)N1CC2(CCN(Cc3ccccc3Cl)CC2)c2c([nH]c3cc(OC)ccc23)[C@@H]1CO` gave FGF22 binding-1 0.1, AF4-AF9 inh 7.7 and ERp5 block -1.4.
`CN1CCC(C)(C(=O)Nc2cccc3c2CCCC3)C1` (stereo not given) gave FGF22 binding-1 18.6*, FN deposition inh 0.6, AF4-AF9 inh 0.3, ERp5 block 2.8, PDI inh -1.5, FGF22 binding-2 0.001 and TSA no protein inactive.
COC(=O)c1ccccc1NC(=O)Cn1cnc2c1c(=O)n(C)c(=O)n2C was read as FGF22 binding-1 0.0, FN deposition inh -2.7, AF4-AF9 inh 0.4, ERp5 block 3.7, PDI inh 1.1 and ARNT TACC3 PPI -6.2.
`C[C@@H]1CN([C@@H](C)CO)S(=O)(=O)c2ccc(C3=CCCCC3)cc2O[C@H]1CN(C)C(=O)CN(C)C` gave FGF22 binding-1 1.3*, FN deposition inh 4.7, AF4-AF9 inh -3.8, ERp5 block 0.9, ARNT TACC3 PPI -13.4, FGF22 binding-2 0.825 and TSA no protein inactive.
Screening COc1ccc(CN(C)C[C@H]2Oc3ccc(NS(C)(=O)=O)cc3CC(=O)N([C@@H](C)CO)C[C@H]2C)cc1 returned FGF22 binding-1 -0.7, AF4-AF9 inh 0.1, ERp5 block -0.1 and ARNT TACC3 PPI 0.6.
`CN(NC1OC(=O)c2ccccc21)c1ncc(C(F)(F)F)cc1Cl` (stereo not given) gave FGF22 binding-1 28.0*, FN deposition inh 6.2, ERp5 block -5.5, PDI inh 2.8, ARNT TACC3 PPI 1.8, FGF22 binding-2 0.003 and TSA no protein inactive.
`COc1cc(C(=O)NCc2nnc(SCC(=O)Nc3nc4ccccc4s3)o2)cc(OC)c1OC` gave FGF22 binding-1 -0.2, FN deposition inh 1.2, AF4-AF9 inh -4.0, ERp5 block -3.6, PDI inh -2.8 and ARNT TACC3 PPI 0.5.
CO[C@H]1CN(C)C(=O)c2ccc(NS(=O)(=O)c3ccc(Cl)cc3)cc2OC[C@@H](C)N(C(=O)NC(C)C)C[C@H]1C was read as FGF22 binding-1 36.4*, FN deposition inh 3.4, AF4-AF9 inh -1.1, ERp5 block -0.4, ARNT TACC3 PPI -1.1, FGF22 binding-2 -0.001[42 µM] and TSA no protein inactive.
`CO[C@@H]1CN(C)C(=O)c2cc(NC(=O)C3CCCC3)ccc2OC[C@H](C)N(CCC(F)(F)F)C[C@H]1C` gave FGF22 binding-1 9.3*, FN deposition inh -10.9, AF4-AF9 inh 0.9, ERp5 block -1.9, ARNT TACC3 PPI -11.9, FGF22 binding-2 0.147 and TSA no protein inactive.
`COCC(=O)Nc1ccc2c(c1)C(=O)N(C)C[C@H](OC)[C@H](C)CN(C(=O)c1cnccn1)[C@@H](C)CO2` gave FGF22 binding-1 -0.5, FN deposition inh 2.6, AF4-AF9 inh 3.9, ERp5 block -0.9 and ARNT TACC3 PPI 22.5.
Screening CN1C(=O)c2cc(NC(=O)c3cccc(F)c3)ccc2OC[C@@H]2O[C@H](CC(=O)NCc3ccccc3)CC[C@@H]21 returned FGF22 binding-1 2.2*, FN deposition inh 11.4, ARNT TACC3 PPI 3.0, FGF22 binding-2 -0.463[42 µM] and TSA no protein inactive.
`Cc1ccc(S(=O)(=O)NCc2cccnc2)cc1C` gave FGF22 binding-1 3.2*, FN deposition inh 1.4, AF4-AF9 inh -2.3, ERp5 block 1.1, PDI inh 1.3, ARNT TACC3 PPI -9.0, FGF22 binding-2 0.118 and TSA no protein inactive.
c1ccc(C2=Nn3c(nnc3-c3ccncc3)SC2)cc1 was read as FN deposition inh 3.3, PDI inh -2.8 and ARNT TACC3 PPI -1.2.
For O=C(N/N=C/c1ccncc1)c1cccc(N/N=C/c2ccncc2)c1 the results were FGF22 binding-1 1.5*, AF4-AF9 inh 2.8, ERp5 block 2.5, PDI inh 2.7, ARNT TACC3 PPI 13.7, FGF22 binding-2 0.004 and TSA no protein inactive.
`CN1C(=O)c2cc(NC(=O)Nc3ccccc3Cl)ccc2OC[C@H]2O[C@H](CC(=O)O)CC[C@@H]21` gave FGF22 binding-1 0.1, FN deposition inh -8.6 and ARNT TACC3 PPI -8.9.
For O=C(C1CCOCC1)N1CC2(C1)[C@@H](c1ccccc1)[C@@H](CO)N2Cc1ccccc1F the results were FGF22 binding-1 1.5*, FN deposition inh -22.6, AF4-AF9 inh -10.3, ERp5 block -6.8, FGF22 binding-2 0.019 and TSA no protein inactive.
Cc1noc(C)c1S(=O)(=O)Nc1ccc2c(c1)C(=O)N([C@@H](C)CO)C[C@H](C)[C@@H](CN(C)S(=O)(=O)c1c(C)noc1C)OCCCC[C@H](C)O2 was read as FGF22 binding-1 -0.3, FN deposition inh -1.1, AF4-AF9 inh -8.3, ERp5 block -6.7 and ARNT TACC3 PPI -2.3.
